According to paper PMC9037209 (Journal of Enzyme Inhibition and Medicinal Chemistry, 2022):
Converted amounts (≈) assume the structure as drawn. “And” between values parts separate entries of the source, which are not always exact repeats. Identical values can stand only once. “Also recorded” adds a separate entry of the source. Like-named read-outs stand apart in the source and are kept apart here. Marks after values point to notes of the source that are not given here.

Columns and labels:
[1] = target: PNP from Helicobacter pylori strain 26695 (HpPNP) (Helicobacter pylori, UniProt P56463); test: Inhibition of H. pylori PNP, direct spectrophotometric phosphorolysis assay; type: biochemical; settings: m7Guo variable substrate, 50 mM phosphate; for inhibition model describing the data: model chosen by F test / AIC; for alpha = Kiu/Kic: mixed inhibition model, 25 °C, pH 7.0
H. pylori strain 26695 [2] = test: Minimal inhibitory concentration; type: cell-based, Helicobacter pylori
Method in brief: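 Strain ATCC 26695 revived from glycerol stock on BHI agar with 10% FBS and 1% selective supplement. Twofold compound dilutions (DMSO or water stocks) mixed 1:1 with inoculated double-strength BHI (20% FBS, 2% supplement; ~0.05 OD600, 4×10^4 CFU/mL final). Shaken at 120 rpm, 37 °C, microaerophilic; OD600 read at 0, 4, 8 and 24 h. Viability checked with Christensen's urea broth (4 h, aerobic, 37 °C). MIC taken at ≥90% inhibition; triplicates, kanamycin and DMSO controls.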

[3] = Solubility: concentration of dissolved inhibitor in filtered supernatants; type: physicochemical; settings: for solubility: water, kinetic from dmso stock; for maximal tested concentration of the fully dissolved compound: in the cell culture experiment, filtered supernatant
Method in brief: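 DMSO stocks (10 mM) diluted with water to the planned concentrations. Precipitate removed with sterile 0.22 µm syringe filters. Dissolved concentration in the filtrate measured by UV absorbance: ε261 10,900 M−1 cm−1 for the 6-benzyloxy analogue, ε299 18,000 M−1 cm−1 for 6-benzylthio analogues.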

H. pylori PNP = settings: read-out: inhibition constant; competitive vs. nucleoside substrate; cited from earlier work
H. pylori strain 26695 [4] = settings: cited from earlier work
H. pylori 26695 strain = test: Checkerboard assay of 6BnS-2Cl-Pu with metronidazole; type: cell-based, Helicobacter pylori; settings: single agent, concentration giving about 90% inhibition or more
Method in brief: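 Sub-MIC checkerboard against strain 26695 with metronidazole (range chosen from the EUCAST MIC). Test-compound gradient 3.0–10.0. Single agents added at 2× and combinations at 4× each, with inoculated double-strength BHI (~0.05 OD600, 4×10^4 CFU/mL final). Shaken at 120 rpm, 37 °C, microaerophilic. […] FICI = MICA/MICa + MICB/MICb.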

[5] = Helicobacter pylori, 26695, 24 h

Chain of PNP from Helicobacter pylori strain 26695 (HpPNP) (P56463 whole entry): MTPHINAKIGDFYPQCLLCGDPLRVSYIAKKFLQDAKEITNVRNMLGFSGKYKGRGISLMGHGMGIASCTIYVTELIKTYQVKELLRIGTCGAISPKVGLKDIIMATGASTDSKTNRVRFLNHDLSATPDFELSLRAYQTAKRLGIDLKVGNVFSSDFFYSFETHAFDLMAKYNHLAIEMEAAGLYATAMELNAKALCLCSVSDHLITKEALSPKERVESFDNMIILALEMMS

Compound | inhibition model describing the data [1] | alpha = Kiu/Kic [1] | MIC (H. pylori strain 26695 [2]; [5]) | solubility [3] | further results
Nc1ncnc2c([C@@H]3O[C@H](CO)[C@@H](O)[C@H]3O)[nH]nc12 [Formycin A] |  |  |  |  | Ki (H. pylori PNP): 14 ± 1.7 µM
NC[C@H]1O[C@H](O[C@H]2[C@H](O)[C@@H](O[C@H]3O[C@H](CO)[C@@H](O)[C@H](N)[C@H]3O)[C@H](N)C[C@@H]2N)[C@H](O)[C@@H](O)[C@@H]1O [kanamycin, Kanamycin] |  |  |  |  | MIC (H. pylori strain 26695 [4]): 0.5–64^f µg mL^−1; MIC (H. pylori strain 26695 [4]; converted from literature value): 1.1 to 132 µM; % of H. pylori cell culture inhibition (H. pylori strain 26695 [2]; 25 µg/mL (52 µM), positive control, not the maximal solubility): 92–96%
Cc1ncc([N+](=O)[O-])n1CCO [metronidazole] |  |  |  |  | MIC taken for FICI calculation (H. pylori 26695 strain): 2 µg/mL; MIC (H. pylori strain 26695 [4]; EUCAST): 8^f µg mL^−1; MIC (H. pylori strain 26695 [4]; converted from EUCAST value): 47 µM (≈ 8.04 µg/mL)

Further lines, with some results ahead:

inhibition model describing the data [1] | alpha = Kiu/Kic [1] | MIC (H. pylori strain 26695 [2]; [5]) | solubility [3] | Compound | further results
non-competitive | 1.17 ± 0.44 | 2500 µM (≈ 473 µg/mL) | 236 µg/mL and 1250 µM | Clc1nc(Cl)c2[nH]cnc2n1 [2,6-diCl-Pu, 2,6-dichloropurine] | MIC (H. pylori strain 26695 [2]; Helicobacter pylori, 26695): 2500 µM (≈ 473 µg/mL); solubility in water ([3]; 10 mM stock in milli-Q water and 2-fold dilutions, no precipitate): good solubility in water; also recorded: well soluble in water
mixed inhibition model | 0.25 ± 0.12 |  | 25 µg/mL and 95 µM | Clc1nc(OCc2ccccc2)c2[nH]cnc2n1 [6BnO-2Cl-Pu, 6-benzyloxy-2-chloropurine] | maximal tested concentration of the fully dissolved compound [3]: 0.095 mM
probably a mixed type | 0.16 ± 0.15 | 69 µg/mL and 250 µM | 11.1 µg/mL and 40 µM | Clc1nc(SCc2ccccc2)c2[nH]cnc2n1 [6BnS-2Cl-Pu, 6-benzylthio-2-chloropurine] | H. pylori 26695 cell culture growth inhibition (H. pylori strain 26695 [2]; solution prepared as 0.25 mM but partially precipitated): full inhibition; also recorded: Complete growth inhibition; maximal tested concentration of the fully dissolved compound [3]: 0.040 mM
non-competitive | 1.07 ± 0.27 | 48 µg/mL and 200 µM | 21 µg/mL and 85 µM | c1ccc(CSc2ncnc3nc[nH]c23)cc1 [6BnS-Pu, 6-benzylthiopurine] | H. pylori 26695 strain growth inhibition (H. pylori strain 26695 [2]; prepared as 200 µM but partially precipitated): completely inhibited
